Measurements published in PMC9723933 (The Journal of Biological Chemistry, 2022).
Each block holds one molecule with its values, some of them ahead of it.

How the values were obtained:
I685A mutant strain = type: cell-based, yeast; conditions: liquid YPD, 30 °C, n = 3
M1373A mutant strain = test: Relative drug resistance in liquid YPD culture; type: cell-based, yeast; conditions: compared with ΔPdr5 control strain
V1372A mutant strain = type: cell-based, yeast; conditions: liquid YPD, 30 °C, n = 3
F683L mutant strain [1] = conditions: original characterization; cited from earlier work
[2] = test system: M1373T and A684S mutant strains; test: Relative drug resistance; type: cell-based, yeast; conditions: n = 4
F683L mutant strain [3] = test: Relative drug resistance; type: cell-based, yeast; conditions: n = 4
ΔPdr5 strain = test: Whole-cell R6G transport against a concentration gradient; type: cell-based, yeast; conditions: median; 90 min, 30 °C, Hepes-glucose buffer
Pdr5 G1371A strain = Pdr5 G1371A strain (Saccharomyces cerevisiae, UniProt P33302, G1371A); test: Whole-cell R6G transport against a concentration gradient; type: cell-based, yeast; conditions: median; 90 min, 30 °C, Hepes-glucose buffer
Procedure, shortened: (§1)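 Log-phase yeast grown in YPD at 30 °C, R-1 background with integrated PDR5 under its own promoter. 3 × 10^6 cells were incubated in 0.02 M Hepes with 1 mM glucose (pH 7.0) and 20 μM R6G at 30 °C for 90 min, then washed in cold glucose-free Hepes. Median retained fluorescence was read by flow cytometry from 10,000 cells, in arbitrary units; n ≥ 4.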

Pdr5 M1373A mutant = Pdr5 M1373A mutant (Saccharomyces cerevisiae, UniProt P33302, M1373A); test: Whole-cell R6G transport against a concentration gradient; type: cell-based, yeast; conditions: median; 90 min, 30 °C, Hepes-glucose buffer
[4] = test system: Pdr5 I685A, V1372A double mutant; test: as above; type: cell-based, yeast
Pdr5 F1369A mutant = Pdr5 F1369A mutant (Saccharomyces cerevisiae, UniProt P33302, F1369A); test: as above; type: cell-based, yeast
Pdr5 WT control strain = Pdr5 WT control strain (Saccharomyces cerevisiae, UniProt P33302); test: Whole-cell R6G transport against a concentration gradient; type: cell-based, yeast; conditions: median; 90 min, 30 °C, Hepes-glucose buffer
Procedure, shortened: as §1

Pdr5 F683L mutant = test: Accumulation of R6G prior to glucose-mediated efflux; type: cell-based, yeast; conditions: 20 μM R6G, Hepes buffer, no glucose, 90 min
Pdr5 WT = Pdr5 WT (Saccharomyces cerevisiae, UniProt P33302); test: Inhibition of Pdr5 ATPase activity in purified PM vesicles; type: biochemical, yeast
Pdr5 G1371A = Pdr5 G1371A (Saccharomyces cerevisiae, UniProt P33302, G1371A); test: as above; type: biochemical, yeast; conditions: relative to WT
Pdr5 V1372A = Pdr5 V1372A (Saccharomyces cerevisiae, UniProt P33302, V1372A); test: biochemical; type: biochemical, yeast
Pdr5 I685A = Pdr5 I685A (Saccharomyces cerevisiae, UniProt P33302, I685A); test: biochemical; type: biochemical, yeast
[5] = target: Pdr5 V1372A, I685A double mutant (Saccharomyces cerevisiae, UniProt P33302, I685A/V1372A); test: biochemical; design: species or system yeast
Sequence of Pdr5 V1372A, I685A double mutant (P33302 whole entry I685A/V1372A): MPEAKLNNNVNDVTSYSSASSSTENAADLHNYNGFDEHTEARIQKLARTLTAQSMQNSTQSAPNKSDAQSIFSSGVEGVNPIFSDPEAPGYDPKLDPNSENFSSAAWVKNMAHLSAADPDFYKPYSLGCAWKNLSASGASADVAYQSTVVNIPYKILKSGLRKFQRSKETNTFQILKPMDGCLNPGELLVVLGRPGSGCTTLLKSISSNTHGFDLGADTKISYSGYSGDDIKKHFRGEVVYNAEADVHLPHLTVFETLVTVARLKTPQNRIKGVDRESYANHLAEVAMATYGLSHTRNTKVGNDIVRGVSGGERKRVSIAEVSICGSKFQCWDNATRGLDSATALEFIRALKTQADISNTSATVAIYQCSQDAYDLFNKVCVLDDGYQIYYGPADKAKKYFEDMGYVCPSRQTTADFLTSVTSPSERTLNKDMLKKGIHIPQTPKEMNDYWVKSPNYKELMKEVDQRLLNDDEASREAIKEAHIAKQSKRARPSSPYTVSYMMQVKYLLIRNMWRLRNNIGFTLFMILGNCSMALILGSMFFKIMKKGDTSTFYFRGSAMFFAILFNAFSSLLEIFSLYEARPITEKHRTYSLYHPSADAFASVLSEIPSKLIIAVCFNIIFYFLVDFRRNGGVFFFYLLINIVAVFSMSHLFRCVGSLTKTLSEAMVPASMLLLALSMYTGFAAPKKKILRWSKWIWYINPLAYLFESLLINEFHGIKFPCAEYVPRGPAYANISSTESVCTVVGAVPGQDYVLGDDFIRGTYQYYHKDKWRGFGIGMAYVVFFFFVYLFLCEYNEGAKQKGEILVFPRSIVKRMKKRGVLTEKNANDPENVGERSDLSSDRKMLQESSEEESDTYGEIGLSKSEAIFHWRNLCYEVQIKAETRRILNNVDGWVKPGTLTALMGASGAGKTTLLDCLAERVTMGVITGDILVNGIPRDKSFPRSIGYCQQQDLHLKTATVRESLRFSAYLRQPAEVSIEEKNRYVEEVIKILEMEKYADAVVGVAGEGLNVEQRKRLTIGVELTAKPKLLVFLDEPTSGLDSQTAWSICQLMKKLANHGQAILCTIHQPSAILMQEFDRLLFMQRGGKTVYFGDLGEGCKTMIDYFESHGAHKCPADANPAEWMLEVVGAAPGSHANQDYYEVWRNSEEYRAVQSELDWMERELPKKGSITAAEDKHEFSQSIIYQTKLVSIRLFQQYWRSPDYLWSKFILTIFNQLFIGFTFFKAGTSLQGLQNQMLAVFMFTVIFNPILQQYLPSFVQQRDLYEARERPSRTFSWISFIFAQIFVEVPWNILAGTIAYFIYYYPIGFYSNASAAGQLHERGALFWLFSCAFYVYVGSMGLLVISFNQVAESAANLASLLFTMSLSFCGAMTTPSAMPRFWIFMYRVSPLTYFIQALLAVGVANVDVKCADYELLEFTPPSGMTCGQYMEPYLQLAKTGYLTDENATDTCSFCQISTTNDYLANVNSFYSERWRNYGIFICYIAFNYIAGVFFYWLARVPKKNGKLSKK

Sequence of Pdr5 V1372A (P33302 whole entry V1372A): as the sequence (P33302 whole entry I685A/V1372A) above, with A685I counted along it
Sequence of Pdr5 F1369A mutant (P33302 whole entry F1369A): as the sequence (P33302 whole entry I685A/V1372A) above, with A685I, F1369A, A1372V counted along it
Sequence of Pdr5 I685A (P33302 whole entry I685A): as the sequence (P33302 whole entry I685A/V1372A) above, with A1372V counted along it
Sequence of Pdr5 G1371A (P33302 whole entry G1371A): as the sequence (P33302 whole entry I685A/V1372A) above, with A685I, G1371A, A1372V counted along it
Sequence of Pdr5 G1371A strain (P33302 whole entry G1371A): as the sequence (P33302 whole entry I685A/V1372A) above, with A685I, G1371A, A1372V counted along it
Sequence of Pdr5 M1373A mutant (P33302 whole entry M1373A): as the sequence (P33302 whole entry I685A/V1372A) above, with A685I, A1372V, M1373A counted along it
Sequence of Pdr5 WT control strain (P33302 whole entry): as the sequence (P33302 whole entry I685A/V1372A) above, with A685I, A1372V counted along it
Sequence of Pdr5 WT (P33302 whole entry): as the sequence (P33302 whole entry I685A/V1372A) above, with A685I, A1372V counted along it

Structure (SMILES): CC(C)(C)C(=O)C(Oc1ccc(Cl)cc1)n1ccnc1 (stereo not shown) [climbazole]
Resistance of I685A mutant relative to WT (I685A mutant strain): hypersensitive
Resistance of M1373A mutant (M1373A mutant strain): phenotypically indistinguishable from the ΔPdr5 control strain
Resistance of V1372A mutant relative to WT (V1372A mutant strain): hypersensitive

Structure (SMILES): OC(Cn1cncn1)(Cn1cncn1)c1ccc(F)cc1F [fluconazole]
Sensitivity of F683L mutant (F683L mutant strain [1]): hypersensitive
Sensitivity of M1373T and A684S mutants relative to WT [2]: quite hypersensitive

Structure (SMILES): C[C@@H]1C[C@@H]([C@H](O)CC2CC(=O)NC(=O)C2)C(=O)[C@@H](C)C1 [cycloheximide]
Resistance of I685A mutant relative to WT (I685A mutant strain): mildly hyper-resistant
Sensitivity of F683L mutant (F683L mutant strain [1]): hypersensitive
Resistance of M1373A mutant (M1373A mutant strain): phenotypically indistinguishable from the ΔPdr5 control strain
Sensitivity of M1373T and A684S mutants relative to WT [2]: mildly hypersensitive
Resistance of V1372A mutant relative to WT (V1372A mutant strain): hypersensitive

Structure (SMILES): CC(=O)N1CCN(c2ccc(OCC3COC(Cn4ccnc4)(c4ccc(Cl)cc4Cl)O3)cc2)CC1 (stereo not shown) [ketoconazole]
Rank of F683L mutant sensitivity among the four drugs (F683L mutant strain [3]): least sensitive
Sensitivity of M1373T and A684S mutants relative to WT [2]: quite hypersensitive

Structure (SMILES): C/C=C/C/C=C/CCC(=O)[C@H]1O[C@H]1C(N)=O [cerulenin]
Resistance of I685A mutant relative to WT (I685A mutant strain): hypersensitive
Resistance of V1372A mutant relative to WT (V1372A mutant strain): hyper-resistant

Retained R6G fluorescence, G1371A strain (Pdr5 G1371A strain): 3093 a.u.
Retained R6G fluorescence, M1373A mutant (Pdr5 M1373A mutant): 4900 a.u.
Retained fluorescence of F1369A mutant relative to WT control (Pdr5 F1369A mutant; against R6G gradient): ~5 ×
Retained R6G fluorescence, F1369A mutant (Pdr5 F1369A mutant; median, 90 min, 30 °C, Hepes-glucose buffer): 1288 a.u.
Retained R6G fluorescence, WT control strain (Pdr5 WT control strain): 272.6 a.u.
Structure (SMILES): CC/N=c1\cc2oc3cc(NCC)c(C)cc3c(-c3ccccc3C(=O)OCC)c-2cc1C [R6G, rhodamine 6G]
Retained R6G fluorescence, ΔPdr5 strain (ΔPdr5 strain): 5001 a.u.
Minimum inhibitory concentration of F683L mutant relative to WT value (F683L mutant strain [1]): one-eighth
Retained R6G in double mutant relative to WT strain [4]: twice
Rank of F683L mutant sensitivity among the four drugs (F683L mutant strain [3]): most sensitive
Sensitivity of M1373T and A684S mutants relative to WT [2]: indistinguishable from the WT
Fluorescence accumulated by F683L mutant relative to WT control (Pdr5 F683L mutant): about 3 ×

Structure (SMILES): CC/C(=C(\c1ccccc1)c1ccc(OCCN(C)C)cc1)c1ccccc1 [tamoxifen]
Resistance of I685A mutant relative to WT (I685A mutant strain): hypersensitive
Resistance of V1372A mutant relative to WT (V1372A mutant strain): hyper-resistant

Structure (SMILES): c1ccc(-c2ccc(C(c3ccccc3)n3ccnc3)cc2)cc1 (stereo not shown) [bifonazole]
IC50 (Pdr5 WT): 2.86 µM
Sensitivity of G1371A ATPase to allosteric inhibition (Pdr5 G1371A): strikingly hypersensitive
IC50 (Pdr5 V1372A): 3.29 µM
IC50 of single mutant V1372A compared with WT (Pdr5 V1372A; ATPase inhibition, in words): not significantly different from the WT
IC50 (Pdr5 I685A): 2.58 µM
IC50 of single mutant I685A compared with WT (Pdr5 I685A; ATPase inhibition, in words): not significantly different from the WT
IC50 [5]: 13 µM
